In general, IC50 refers to the concentration needed to halve the response being measured. A higher IC50 goes with a need for much substance. Usually inhibition stands for the percentage by which the read-out fell short of the control. Lower therefore signals a weak effect.

Molecules are shown by their SMILES. Some results are limits rather than exact numbers.

Results on 28 compounds are retold here after ChEMBL document CHEMBL1125214, “Synthesis and adenosine receptor affinity of a series of pyrazolo[3,4-d]pyrimidine analogues of 1-methylisoguanosine” (J Med Chem, 1991).

The target of series [1] is T1, Adenosine receptor A1 (Rattus norvegicus, UniProt P25099).
T1 sequence (P25099 whole entry): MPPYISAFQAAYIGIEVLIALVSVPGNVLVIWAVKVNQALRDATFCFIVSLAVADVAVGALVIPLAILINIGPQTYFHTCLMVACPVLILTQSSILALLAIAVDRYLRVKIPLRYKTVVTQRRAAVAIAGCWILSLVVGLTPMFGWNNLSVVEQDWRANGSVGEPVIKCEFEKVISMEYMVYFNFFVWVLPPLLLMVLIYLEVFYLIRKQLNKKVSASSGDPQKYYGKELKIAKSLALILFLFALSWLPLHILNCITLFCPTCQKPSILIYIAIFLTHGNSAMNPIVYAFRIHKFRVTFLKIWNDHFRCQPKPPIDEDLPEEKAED
The series can be described thus: Inhibitory concentration against R[3H]-N6-PIA binding to adenosine A1 receptors in rat whole brain membrane. It counts as cell membranes. The method in brief:
(§1)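 Rat whole-brain synaptosomal membranes were made by sucrose homogenization and 14500g pelleting. They were pretreated with adenosine deaminase (2 IU/mL, 37 °C, 30 min). Assay: membranes at 100-200 µg/mL, 2 nM R-[3H]N6-PIA, 50 mM Tris-HCl pH 7.4 with 1 mM MgCl2, 60 min at 37 °C. Compounds in DMSO. Nonspecific binding defined with 100 µM R-N6-PIA. GF/B filtration and scintillation counting. […] At least three runs in triplicate.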

Series [2] is described as follows: Hydrophobicity index measured by retention time on a reverse phase HPLC column. It counts as ADME.
Series [3] addresses Adenosine A2 receptor (Rattus norvegicus) (UniProt P29276+P30543). The series can be described thus: Inhibition of radioligand R[3H]-CGS 21680 binding to adenosine A2 receptors in rat striatal membrane at 20 uM concentration. Type of series: cell membranes. The settings on record: Striatum. A digest of the protocol:
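Striata from male Wistar rats (300-400 g) were homogenized in 50 mM Tris-HCl pH 7.4 with 10 mM MgCl2 and pelleted twice at 48000g. Assay: membranes at 100-200 µg/mL, 5 nM [3H]CGS 21680, 90 min at 23 °C. Nonspecific binding defined with 20 µM 2-chloroadenosine. Filtration and counting as in the A1 assay. Compounds tested at 20 µM; result expressed as % inhibition of control binding.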

In series [4] the target is T2, Adenosine receptor A1 (Rattus norvegicus) (UniProt P25099).
T2 sequence (whole entry): T1 sequence (P25099 whole entry)
The series can be described thus: Inhibition of radioligand R[3H]-N6-PIA binding to adenosine A1 receptors in rat whole brain membrane at 20 uM concentration. Type of series: cell membranes. The method in brief:
as §1

In series [5] the target is T1, Adenosine receptor A1. The series can be described thus: Inhibitory concentration against R[3H]-N6-PIA binding to adenosine A1 receptor in rat whole brain membrane. It counts as cell membranes. The method in brief: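 Rat whole-brain synaptosomal membranes were made by sucrose homogenization and 14500g pelleting. They were pretreated with adenosine deaminase (2 IU/mL, 37 °C, 30 min). Assay: membranes at 100-200 µg/mL, 2 nM R-[3H]N6-PIA, 50 mM Tris-HCl pH 7.4 with 1 mM MgCl2, 60 min at 37 °C. Compounds in DMSO. Nonspecific binding defined with 100 µM R-N6-PIA. GF/B filtration and scintillation counting. At least three runs in triplicate.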

Another series deals with Adenosine A2 receptor (Rattus norvegicus, UniProt P29276+P30543). The series can be described thus: Inhibitory concentration against [3H]CGS 21680 binding to adenosine A2 receptors in rat striatal membrane.
The target in series [6] is Adenosine receptors; A1 & A2 (Rattus norvegicus) (UniProt P29276+P25099+P30543). The series can be described thus: Ratio of IC50 for A2 and A1 receptor binding. It counts as protein assay.

For the compound `Cn1c(=O)[nH]c2c(cnn2-c2cccc(Cl)c2)c1=N`, at Adenosine receptor A1 [1], the IC50 worked out at 16.5 µM. For the same compound, the “k'” value in series [2] came out at 14.2. Moreover, the inhibition in series [3] is 29%; in series [4], 53%.

As to `CCCn1c(=O)[nH]c2c(cnn2-c2cccc(Cl)c2)c1=N`, the “k'” value in series [2] is recorded as above 36.5. In addition, the IC50 on Adenosine receptor A1 [5] was found to be 14.6 µM; at Adenosine A2 receptor, 47.3 µM. The inhibition in series [3] is 35%; in series [4] it was 68%. Besides, in series [6], the Ratio stood at 3.2.

Take `N=c1c2cnn(-c3ccccc3)c2[nH]c(=O)n1-c1ccccc1`: in series [2], the “k'” value came out at 5.1. The results for the inhibition in series [3] and in series [4] were 0% and 25%, respectively.

As to `Cn1c(=O)[nH]c2c(cnn2-c2cc(Cl)ccc2Cl)c1=N`, the “k'” value in series [2] was 4.8. For the same compound, the inhibition in series [3] is 3%; in series [4] it was 1%.

With `Cn1c(=O)[nH]c2c(cnn2-c2ccc(Br)cc2)c1=N`, in series [2], the “k'” value was 18.9. Besides, the values for the inhibition in series [3] and in series [4] were 7% and 34%, respectively.

As to `CCn1c(=O)[nH]c2c(cnn2-c2cccc(Cl)c2)c1=N`, in series [2], the “k'” value stood at 21.9. Moreover, the IC50 is 19.8 µM on Adenosine receptor A1 [5] and 23.5 µM at Adenosine A2 receptor. The inhibition was 24% in series [3] and 70% in series [4]. Moreover, in series [6], the Ratio was determined as 1.2.

Regarding `Cn1c(=O)[nH]c2c(cnn2-c2ccc(F)cc2)c1=N`, the “k'” value in series [2] was 4.1. Besides, the inhibition came to 0% in series [3] and 26% in series [4].

In the case of `CCCCn1c(=O)[nH]c2c(cnn2-c2cccc(Cl)c2)c1=N`, the “k'” value in series [2] is given as above 36.5. Further, the inhibition in series [3] is 38%; in series [4], 58%. For the same compound, the IC50 on Adenosine A2 receptor came out at 19.2 µM.

As to `Cn1c(=O)[nH]c2c(cnn2-c2ccc(Cl)cc2Cl)c1=N`, the “k'” value in series [2] was 7.1. Further, the figures for the inhibition in series [3] and in series [4] were 0% and 9%, respectively.

For `Cn1c(=O)[nH]c2c(cnn2-c2cccc([N+](=O)[O-])c2)c1=N`, the “k'” value in series [2] is recorded as above 36.5. Besides, the inhibition in series [3] amounted to 1%; in series [4] it was 2%.

Regarding `Cn1c(=O)[nH]c2c(cnn2C)c1=N`, the “k'” value in series [2] stood at 0.1. Further, the inhibition in series [3] worked out at 0%; in series [4] it was 6%.

For the compound `Cn1c(=O)[nH]c2c(cnn2-c2ccc([N+](=O)[O-])cc2)c1=N`, the “k'” value in series [2] was above 36.5. The inhibition in series [3] came out at 0%; in series [4], 5%.

Consider `Cn1c(=O)[nH]c2c(cnn2-c2ccccc2)c1=N`, for which, in series [2], the “k'” value is on record as 2.6. The inhibition in series [3] is 7%; in series [4], 30%.

In the case of `Cn1c(=O)[nH]c2c(cnn2-c2cc(Cl)cc(Cl)c2)c1=N`, in series [2], the “k'” value is above 36.5. Also, the values for the inhibition in series [3] and in series [4] were 0% and 29%, respectively.

Turning to `Cn1c(=O)[nH]c2c(cnn2-c2ccccc2N)c1=N`, the “k'” value in series [2] stood at 0.8. Besides, the inhibition in series [3] and in series [4] was 0% in each case.

For `Cn1c(=O)[nH]c2c(cnn2-c2ccccc2F)c1=N`, in series [2], the “k'” value came to 1.1. Also, the inhibition was 0% in series [3] and 8% in series [4].

`Cn1c(=O)[nH]c2c(cnn2-c2cccc(F)c2)c1=N`: the “k'” value in series [2] is given as 5.8. The inhibition came out at 22% in series [3] and 44% in series [4].

Take `Cn1c(=O)[nH]c2c(cnn2-c2ccc(N)cc2)c1=N`: in series [2], the “k'” value is 0.3. In addition, the inhibition in series [3] and in series [4] was 0% each time.

In the case of `Cn1c(=O)[nH]c2c(cnn2-c2ccc(Cl)cc2)c1=N`, in series [2], the “k'” value worked out at 13.6. Besides, the inhibition in series [3] is 0%; in series [4] it was 37%.

With `Cn1c(=O)[nH]c2c(cnn2-c2ccccc2Cl)c1=N`, the “k'” value in series [2] amounted to 1.7. Also, the inhibition in series [3] worked out at 0%; in series [4] it was 7%.

As to `CCCn1ncc2c(=N)n(C)c(=O)[nH]c21`, in series [2], the “k'” value was determined as 0.8. Moreover, the inhibition in series [3] amounted to 0%; in series [4], 5%.

In the case of `CCn1c(=O)[nH]c2c(cnn2-c2ccccc2)c1=N`, the “k'” value in series [2] came to 4.2. The values for the IC50 on Adenosine receptor A1 [5] and at Adenosine A2 receptor were 20.1 µM and 81.8 µM, respectively. Also, the inhibition in series [3] worked out at 16%; in series [4], 58%. For the same compound, the Ratio in series [6] was 4.1.

For `Cn1c(=O)[nH]c2c(cnn2-c2ccccc2[N+](=O)[O-])c1=N`, in series [2], the “k'” value was 0.9. The figures for the inhibition in series [3] and in series [4] were 7% and 5%, respectively.

Consider `Cn1c(=O)[nH]c2c(cnn2-c2cccc(N)c2)c1=N`, for which the “k'” value in series [2] is recorded as 0.7. For the same compound, the inhibition in series [3] and in series [4] was 0% throughout.

On to `Cn1c(=O)[nH]c2c(cnn2-c2cccc(Br)c2)c1=N`, for which the “k'” value in series [2] was 17.5. The inhibition is 1% in series [3] and 40% in series [4].

On to `Cn1c(=O)[nH]c2c(cnn2-c2ccccc2Br)c1=N`, for which the “k'” value in series [2] came out at 1.8. For the same compound, the inhibition is 0% in series [3] and 6% in series [4].

Regarding `CCCn1c(=O)[nH]c2c(cnn2-c2ccccc2)c1=N`, in series [2], the “k'” value is given as 7.5. Moreover, the IC50 at Adenosine receptor A1 [5] worked out at 50.7 µM; on Adenosine A2 receptor, 50.2 µM. Besides, the inhibition in series [3] was 7%; in series [4] it was 52%. The Ratio in series [6] worked out at 1.

In the case of `CCCCn1c(=O)[nH]c2c(cnn2-c2ccccc2)c1=N`, the “k'” value in series [2] came out at 18.5. For the same compound, the IC50 on Adenosine receptor A1 [5] is 9.6 µM; at Adenosine A2 receptor it was 24.8 µM. In addition, the inhibition in series [3] turned out to be 21%; in series [4] it was 72%. Besides, in series [6], the Ratio came out at 2.6.
